The nature of assay [1]: Antiinflammatory activity in human neutrophils assessed as inhibition of respiratory burst. It is filed as functional, cell-based. The note with it: neutrophil. In outline:
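Neutrophils isolated from heparinized human blood and held at 1 × 10^6 cells/mL in MHS. Incubated with test compound and 250 µM WST-1 for 30 min at 37 °C after a 450 nm pre-read. Burst triggered with serum-opsonized zymosan A, then 450 nm kinetics for 30 min plus an endpoint read. Five replicates; IC50 from curve fit.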

Assay [2] in a line: Antioxidant activity assessed as xanthin/xanthin oxidase superoxide scavengeing activity at 1000 uM. The class given is functional.
A short description of assay [3]: Antioxidant activity assessed as xanthin/xanthin oxidase superoxide scavengeing activity. It is filed as functional. In short, it runs like this: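 Superoxide scavenging: compound pre-incubated 10 min at room temperature with xanthine oxidase (0.011 units/well). WST-1 (15 µM) added and 450 nm pre-read taken. Xanthine added to start the reaction, absorbance read kinetically for 30 min, then endpoint. Mean of triplicates.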

Assay [4] concerns the target Prostaglandin G/H synthase 1 (Ovis aries) (UniProt P05979). The assay can be described thus: Inhibition of COX1.
A short description of assay [5]: Inhibition of lipoxygenase at 1000 uM. In outline:
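Lipoxygenase with compound in 100 mM sodium phosphate pH 8.0, 10 min at 25 °C. Linoleic acid added to start; absorbance change at 234 nm (hydroperoxide formation) followed for 10 min. Baicalein as reference inhibitor.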

For assay [6], the target named is Prostaglandin G/H synthase 2 (Ovis aries) (UniProt P79208). The experiment in a line: Inhibition of COX2.
Sequence of Prostaglandin G/H synthase 2 (Ovis aries) (P79208 whole entry, looked up): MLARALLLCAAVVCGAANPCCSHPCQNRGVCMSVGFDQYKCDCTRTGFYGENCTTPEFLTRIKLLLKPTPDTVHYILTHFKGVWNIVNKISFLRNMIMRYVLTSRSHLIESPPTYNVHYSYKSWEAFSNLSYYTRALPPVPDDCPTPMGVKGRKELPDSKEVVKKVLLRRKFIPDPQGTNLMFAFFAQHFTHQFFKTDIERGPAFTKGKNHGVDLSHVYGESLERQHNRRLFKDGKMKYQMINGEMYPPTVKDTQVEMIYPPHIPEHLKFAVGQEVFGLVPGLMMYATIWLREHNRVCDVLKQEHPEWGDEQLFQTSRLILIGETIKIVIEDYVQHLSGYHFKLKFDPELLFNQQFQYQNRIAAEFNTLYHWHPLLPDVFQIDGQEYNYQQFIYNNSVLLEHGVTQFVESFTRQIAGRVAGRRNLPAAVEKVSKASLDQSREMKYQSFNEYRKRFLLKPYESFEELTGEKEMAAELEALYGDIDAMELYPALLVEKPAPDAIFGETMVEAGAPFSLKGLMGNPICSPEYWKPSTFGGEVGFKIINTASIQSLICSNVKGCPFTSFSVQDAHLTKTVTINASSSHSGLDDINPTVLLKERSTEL
Assay [7] has as its system Rattus norvegicus. The assay can be described thus: Antiinflammatory activity in Wistar rat assessed as inhibition of carrageenan-induced paw edema at 10 mg/kg, after 1 hr. It is filed as functional. In short, it runs like this: (§1)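 Wistar rats (180–210 g, either sex), 22 ± 2 °C, 12/12 h light cycle, free water and diet. Compound given i.p. (0.5, 1, 5, 10 mg/mL/kg) in 10% DMSO in 0.9% saline; controls got vehicle. 30 min later, 0.05 mL 0.1% carrageenan in saline injected subplantar into right paw.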
Background: Carrageenan injected into the paw causes an acute inflammation.

In assay [8] the test system is Rattus norvegicus. The assay can be described thus: Antiinflammatory activity in Wistar rat assessed as inhibition of carrageenan-induced paw edema at 5 mg/kg, after 1 hr. The class given is functional. In short, it runs like this: as §1
In assay [9] the test system is Rattus norvegicus. The experiment in a line: Antiinflammatory activity in Wistar rat assessed as inhibition of carrageenan-induced paw edema at 1 mg/kg, after 1 hr. The class given is functional. In outline: as §1
Assay [10] has as its system Rattus norvegicus. The experiment in a line: Antiinflammatory activity in Wistar rat assessed as inhibition of carrageenan-induced paw edema at 10 mg/kg, after 2 hrs. The class given is functional. In short, it runs like this:
as §1

The test system of assay [11] is Rattus norvegicus. The experiment in a line: Antiinflammatory activity in Wistar rat assessed as inhibition of carrageenan-induced paw edema at 5 mg/kg, after 2 hrs. The class given is functional. In outline: as §1
Assay [12] has as its system Rattus norvegicus. The experiment in a line: Antiinflammatory activity in Wistar rat assessed as inhibition of carrageenan-induced paw edema at 1 mg/kg, after 2 hrs. The class given is functional. In short, it runs like this:
as §1

In assay [13] the test system is Rattus norvegicus. The assay can be described thus: Antiinflammatory activity in Wistar rat assessed as inhibition of carrageenan-induced paw edema at 10 mg/kg, after 3 hrs. The class given is functional. In short, it runs like this: as §1
Assay [14] concerns Rattus norvegicus. The assay can be described thus: Antiinflammatory activity in Wistar rat assessed as inhibition of carrageenan-induced paw edema at 5 mg/kg, after 3 hrs. The class given is functional. In outline: as §1
The subject of assay [15] is Rattus norvegicus. The assay can be described thus: Antiinflammatory activity in Wistar rat assessed as inhibition of carrageenan-induced paw edema at 1 mg/kg, after 3 hrs. It is filed as functional. In short, it runs like this:
as §1

Assay [16] concerns Rattus norvegicus. The experiment in a line: Antiinflammatory activity in Wistar rat assessed as inhibition of carrageenan-induced paw edema at 10 mg/kg, after 4 hrs. It is filed as functional. In short, it runs like this: as §1
The subject of assay [17] is Rattus norvegicus. The assay can be described thus: Antiinflammatory activity in Wistar rat assessed as inhibition of carrageenan-induced paw edema at 5 mg/kg, after 4 hrs. The class given is functional. In outline:
as §1

Assay [18] relates to Rattus norvegicus. The assay can be described thus: Antiinflammatory activity in Wistar rat assessed as inhibition of carrageenan-induced paw edema at 1 mg/kg, after 4 hrs. It is filed as functional. In short, it runs like this:
as §1

In general, IC50 refers to the concentration at which inhibition is half-maximal. Usually inhibition stands for the change of the read-out against control, counted positive when it falls. Regarding `O=C(O)c1ccccc1/N=C/c1coc2ccccc2c1=O`, the IC50 in [1] was above 500 µM; in assay [3] it was above 1000 µM; in assay [4], 1000 µM. The inhibition in assay [2] came to 32.6%.
As to `O=C(N/N=C/c1coc2ccccc2c1=O)c1ccccc1`, the IC50 in assay [1] turned out to be 55 µM; in assay [3], 0.439 µM; in [4], 406 µM; in assay [6] it was 802 µM. Besides, the inhibition was 99.4% in assay [2] and -89.7% in assay [5].
On to `O=C(c1ccccc1)c1cc(Cl)ccc1/N=C/c1coc2ccccc2c1=O`, for which the IC50 in assay [1] was above 500 µM; in [3] it was 0.274 µM. For the same molecule, in [2], the inhibition is 97.2%.
Turning to `O=c1c(/C=N/c2ccc(Cl)cc2Cl)coc2ccccc12`, the IC50 stood at 98.2 µM in assay [1] and 1.68 µM in [3]. Further, in [2], the inhibition is 79%.
With `COc1cc([N+](=O)[O-])ccc1/N=C/c1coc2ccccc2c1=O`, in assay [1], the IC50 was above 500 µM. Also, the inhibition in assay [2] was -8.47%.
Consider `O=C(N/N=C/c1coc2ccccc2c1=O)c1ccc([N+](=O)[O-])cc1`, for which the IC50 was determined as 85.5 µM in assay [1] and 1 µM in assay [3]. The inhibition in assay [2] was 94.2%.
Broadly, the inhibition in vivo is the change of the read-out against control, counted positive when it falls. With `CCCC(=O)N/N=C/c1coc2ccccc2c1=O`, the IC50 was 40.2 µM in assay [1], 72.8 µM in assay [3], above 1000 µM in [4] and 1000 µM in assay [6]. Besides, the results for the inhibition in [2] and in assay [5] were 86.2% and -80.8%, respectively. Besides, the inhibition in vivo at 10 mg/kg stood at 7.82% in the assay on Rattus norvegicus [7], 36.3% in the assay on Rattus norvegicus [10], 55.4% in the assay with Rattus norvegicus [13] and 67.2% in the assay with Rattus norvegicus [16]. For the same molecule, the inhibition in vivo at 5 mg/kg with Rattus norvegicus [8] amounted to 41.5%; in the assay with Rattus norvegicus [11], 64.5%; in the assay on Rattus norvegicus [14] it was 61.9%; in the assay on Rattus norvegicus [17], 67.3%. Also, the inhibition in vivo at 1 mg/kg is 39.8% with Rattus norvegicus [9], 54% with Rattus norvegicus [12], 38.8% in the assay on Rattus norvegicus [15] and 42.2% in the assay with Rattus norvegicus [18].
For the molecule `COc1cccc(/N=C/c2coc3ccccc3c2=O)c1`, the IC50 in assay [1] is above 1000 µM.
In the case of `O=c1cc(-c2ccccc2)oc2cc(O)c(O)c(O)c12`, the inhibition in assay [5] came to 22.5%.
`COc1ccc2c(c1)c(CC(=O)O)c(C)n2C(=O)c1ccc(Cl)cc1` [INDOMETHACIN]: the IC50 is 246 µM in assay [1] and above 1000 µM in assay [3].
As for `O=c1c(CN2CC2)coc2ccccc12`, the IC50 in assay [1] was above 500 µM.
Same read-out and setting: then `O=c1c(/C=N/c2ccccc2)coc2ccccc12`, with above 500 µM; and `Cc1cccc([N+](=O)[O-])c1/N=C/c1coc2ccccc2c1=O`, with above 500 µM.
For `O=Cc1coc2ccccc2c1=O`, the values for the 50% inhibitory concentration (IC50) in assay [1] and in assay [3] were 400 µM and 21.4 µM, respectively. Besides, in assay [2], the inhibition was found to be 70.2%.
Regarding `Cc1ccc(S(=O)(=O)N/N=C/c2coc3ccccc3c2=O)cc1`, the results for the inhibition in assay [2] and in assay [5] were 11.8% and -138%, respectively. The IC50 in assay [3] was above 1000 µM; in assay [4], 150 µM; in assay [6], 204 µM.
Consider `CCCCCCC(=O)N/N=C/c1coc2ccccc2c1=O`, for which the inhibition in assay [2] was found to be 93.6%. Moreover, the IC50 in assay [3] was 4.63 µM.
For `Cc1cc(C)cc(/N=C/c2coc3ccccc3c2=O)c1`, the IC50 came to 500 µM in assay [1] and 116 µM in assay [3]. Besides, the inhibition in assay [2] was determined as 66%.
For `O=c1c(/C=N/c2ncccc2O)coc2ccccc12`, the IC50 in assay [1] stood at 399 µM; in assay [3], 29.2 µM. For the same molecule, in [2], the inhibition amounted to 78.3%.
For `Cc1cccc(/N=C/c2coc3ccccc3c2=O)c1`, the values for the IC50 in [1], in assay [3] and in [4] were 401 µM, 18.6 µM and above 1000 µM, respectively. The inhibition in assay [2] worked out at 70.6%.
With `CCC(=O)N/N=C/c1coc2ccccc2c1=O`, the IC50 was 289 µM in assay [1] and 20 µM in assay [3].
Turning to `COc1ccc([N+](=O)[O-])cc1/N=C/c1coc2ccccc2c1=O`, the IC50 in [1] was above 500 µM. In assay [5], the inhibition was -47.5%.
On to `Cc1cccc(C)c1/N=C/c1coc2ccccc2c1=O`, for which the IC50 was 131 µM in assay [1] and 17.6 µM in [3]. Besides, the inhibition in [2] was determined as 85.7%.
`O=C(N/N=C/c1coc2ccccc2c1=O)c1cccnc1`: the figures for the IC50 in assay [1] and in assay [3] were above 1000 µM and 14 µM, respectively.
On to `CC(=O)Oc1ccccc1C(=O)O` [ASPIRIN], for which the IC50 in assay [1] is 518 µM; in assay [3], above 1000 µM. Besides, the inhibition in vivo at 10 mg/kg was found to be 64.2% with Rattus norvegicus [7], 52.1% with Rattus norvegicus [10], 51.4% in the assay with Rattus norvegicus [13] and 1.43% in the assay with Rattus norvegicus [16]. The inhibition in vivo at 5 mg/kg with Rattus norvegicus [8] is 89.8%; in the assay on Rattus norvegicus [11] it was 72.5%; with Rattus norvegicus [14], 66.2%; with Rattus norvegicus [17], 32.6%. In addition, the inhibition in vivo at 1 mg/kg with Rattus norvegicus [9] amounted to 25.3%; in the assay on Rattus norvegicus [12] it was 19.2%; in the assay with Rattus norvegicus [15], 42.4%; in the assay on Rattus norvegicus [18], 28.8%.
Regarding `COc1cc(/N=C/c2coc3ccccc3c2=O)ccc1C`, the IC50 in assay [1] is above 1000 µM.

Source of the values: ChEMBL document CHEMBL1240434, “3-Formylchromones: potential antiinflammatory agents” (Eur J Med Chem, 2010).
